# Experimental data as given in ChEMBL document CHEMBL3822422, “Discovery of the First α-Amino-3-hydroxy-5-methyl-4-isoxazolepropionic Acid (AMPA) Receptor Antagonist Dependent upon Transmembrane AMPA Receptor Regulatory Protein (TARP) γ-8” (J Med Chem, 2016).
# What was measured:
# [1] = Toxicity in po dosed Sprague-Dawley rat assessed as motor impairment by inverted screen test; assay type: organism-based; conditions: in vivo
# Method in brief: (§1)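 Rats given compound orally (10 or 100 mg/kg), scored on inverted screen for motor impairment; plasma exposure measured; ≥4 rats/group, mean ± SEM; TD50 used with PTZ ED50 for protective index.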
# Glutamate receptor 1 [2] = target: T1, Glutamate receptor 1 (Homo sapiens, UniProt P42261); test: (§2) Antagonist activity at human iGluA1 receptor flop isoform expressed in CHO-S cells coexpressing TARP gamma-8 and human EAAT3 assessed as inhibition of glutamate-induced increase in intracellular calcium levels after 2 mins followed by cyclothiazide/glutamate addition by fluo-4 AM dye based fluorescence imaging plate reader method; assay type: cell-based
# T1 sequence (P42261 whole entry, canonical isoform): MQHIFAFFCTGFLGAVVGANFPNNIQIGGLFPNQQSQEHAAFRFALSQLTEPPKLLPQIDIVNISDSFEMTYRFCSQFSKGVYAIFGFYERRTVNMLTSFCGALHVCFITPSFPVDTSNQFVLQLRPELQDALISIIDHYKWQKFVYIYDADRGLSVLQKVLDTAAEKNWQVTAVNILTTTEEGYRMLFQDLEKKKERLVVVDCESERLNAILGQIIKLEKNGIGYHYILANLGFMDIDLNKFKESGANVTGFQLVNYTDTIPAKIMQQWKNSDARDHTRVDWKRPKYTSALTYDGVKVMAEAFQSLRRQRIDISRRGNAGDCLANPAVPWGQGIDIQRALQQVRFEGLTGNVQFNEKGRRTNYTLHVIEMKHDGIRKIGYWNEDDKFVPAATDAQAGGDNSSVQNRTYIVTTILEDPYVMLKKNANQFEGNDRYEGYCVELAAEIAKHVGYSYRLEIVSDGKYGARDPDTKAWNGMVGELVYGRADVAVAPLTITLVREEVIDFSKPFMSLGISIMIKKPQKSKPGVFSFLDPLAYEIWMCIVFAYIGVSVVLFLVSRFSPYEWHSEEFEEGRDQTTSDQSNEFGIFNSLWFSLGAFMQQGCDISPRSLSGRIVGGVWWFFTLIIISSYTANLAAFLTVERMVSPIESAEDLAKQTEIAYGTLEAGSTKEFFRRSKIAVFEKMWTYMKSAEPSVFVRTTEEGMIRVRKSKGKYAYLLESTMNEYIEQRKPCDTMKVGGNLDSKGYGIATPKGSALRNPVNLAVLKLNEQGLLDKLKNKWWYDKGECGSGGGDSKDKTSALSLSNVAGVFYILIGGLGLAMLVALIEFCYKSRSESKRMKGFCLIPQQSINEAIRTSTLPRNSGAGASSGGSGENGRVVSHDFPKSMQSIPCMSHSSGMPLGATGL
# Method in brief: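 Transiently transfected CHO-S cells (human GluA1Q flop with TARP γ-8 and human EAAT3, DNA ratio 2:3), frozen, thawed, plated overnight at 37 °C; Fluo-4 AM loading 2 h at 22 °C. Compound added, then 2 min later glutamate (5 μM final); cyclothiazide (20 μM) plus glutamate (45 μM) 2 min after. FLIPR Ca2+ read; inhibition relative to 167 μM nonselective antagonist and buffer baseline; four-parameter logistic IC50; mean ± SEM, n ≥ 2.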
# Glutamate receptor 1 [3] = target: T1, Glutamate receptor 1; test: as §2, with “gamma-2” for “gamma-8 and human EAAT3”; assay type: cell-based
# Glutamate receptor 1 [4] = target: T1, Glutamate receptor 1; test: Antagonist activity at human iGluA1 receptor flip isoform expressed in CHO-S cells assessed as inhibition of glutamate-induced increase in intracellular calcium levels after 2 mins followed by cyclothiazide/glutamate addition by fluo-4 NW dye based fluorescence imaging plate reader method; assay type: cell-based
# [5] = AUC in rat at 1 mg/kg, iv; assay type: ADME, organism-based; conditions: in vivo
# Method in brief: (§3)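 Rats dosed 1 mg/kg iv or 3 mg/kg po; plasma concentration–time profiles give AUC, CL, Vdss, Cmax, Tmax and absolute oral bioavailability; mean and SEM, n = 3.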
# [6] = Clearance in rat; assay type: ADME, organism-based; conditions: in vivo
# Cytochrome P450 1A2 = target: T2, Cytochrome P450 1A2 (Homo sapiens, UniProt P05177); test: Inhibition of human CYP1A2; assay type: ADME
# T2 sequence (P05177 whole entry): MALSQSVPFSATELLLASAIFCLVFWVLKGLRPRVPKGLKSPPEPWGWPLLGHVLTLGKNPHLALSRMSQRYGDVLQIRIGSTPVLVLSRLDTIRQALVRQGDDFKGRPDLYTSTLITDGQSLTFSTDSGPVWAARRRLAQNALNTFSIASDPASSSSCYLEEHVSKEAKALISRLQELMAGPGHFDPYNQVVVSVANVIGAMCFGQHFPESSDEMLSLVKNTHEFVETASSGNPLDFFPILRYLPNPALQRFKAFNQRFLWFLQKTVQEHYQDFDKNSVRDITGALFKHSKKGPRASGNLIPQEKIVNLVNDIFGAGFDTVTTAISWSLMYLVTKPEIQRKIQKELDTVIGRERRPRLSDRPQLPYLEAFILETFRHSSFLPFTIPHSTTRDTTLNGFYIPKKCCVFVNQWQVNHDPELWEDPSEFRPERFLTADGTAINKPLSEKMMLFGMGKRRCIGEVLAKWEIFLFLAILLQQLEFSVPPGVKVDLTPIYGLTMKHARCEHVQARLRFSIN
# Rattus norvegicus [7] = test: Anticonvulsant activity in po dosed Sprague-Dawley rat assessed as inhibition of pentylenetetrazole-induced clonic convulsions administered 30 mins prior to PTZ dosing measured over 30 mins; assay type: functional
# [8] = Oral bioavailability in rat at 3 mg/kg; assay type: ADME, organism-based; conditions: in vivo; method in brief: as §3
# [9] = Volume of distribution at steady state in rat at 1 mg/kg, iv; assay type: ADME, organism-based; conditions: in vivo, read-out: Vdss; method in brief: as §3
# [10] = Clearance in rat at 1 mg/kg, iv; assay type: ADME, organism-based; conditions: in vivo; method in brief: as §3
# [11] = AUC in rat at 3 mg/kg, po; assay type: ADME, organism-based; conditions: in vivo; method in brief: as §3
# [12] = Tmax in rat at 3 mg/kg, po; assay type: ADME, organism-based; conditions: in vivo; method in brief: as §3
# [13] = Cmax in rat at 3 mg/kg, po; assay type: ADME, organism-based; set-up: dose 3 mg/kg, route oral; conditions: in vivo; method in brief: as §3
# Rattus norvegicus [14] = species: Rattus norvegicus; test: Potency index, ratio of perampanel ED50 to compound ED50 for inhibition of pentylenetetrazole-induced clonic convulsions in Sprague-Dawley rat; assay type: functional
# Rattus norvegicus [15] = test: Anticonvulsant activity in po dosed Sprague-Dawley rat assessed as inhibition of pentylenetetrazole-induced clonic convulsions at 1 mg/kg administered 30 mins prior to PTZ dosing measured over 30 mins; assay type: functional
# Rattus norvegicus [16] = test: Anticonvulsant activity in po dosed Sprague-Dawley rat assessed as inhibition of pentylenetetrazole-induced clonic convulsions at 3 mg/kg administered 30 mins prior to PTZ dosing measured over 30 mins; assay type: functional
# Rattus norvegicus [17] = test: Anticonvulsant activity in po dosed Sprague-Dawley rat assessed as inhibition of pentylenetetrazole-induced clonic convulsions at 10 mg/kg administered 30 mins prior to PTZ dosing measured over 30 mins; assay type: functional
# Plasma [18] = test: Plasma concentration in Sprague-Dawley rat at 30 mg/kg, po; assay type: ADME, organism-based; conditions: in vivo
# Plasma [19] = test: Plasma concentration in Sprague-Dawley rat at 1 mg/kg, po; assay type: ADME, organism-based; conditions: in vivo
# Plasma [20] = test: Plasma concentration in Sprague-Dawley rat at 3 mg/kg, po; assay type: ADME, organism-based; conditions: in vivo
# Plasma [21] = test: Plasma concentration in Sprague-Dawley rat at 10 mg/kg, po; assay type: ADME, organism-based; conditions: in vivo
# Rattus norvegicus [22] = test: Receptor occupancy at TARP gamma-8 containing AMPA receptor in Sprague-Dawley rat at 1 mg/kg, po administered 30 mins prior to addition of 6-[2-Ethoxyethyl-[4-(2-pyridyl)thiazol-2-yl]amino]-3H-1,3-benzothiazol-2-one measured after 40 mins by […]; assay type: functional
# Rattus norvegicus [23] = test: Receptor occupancy at TARP gamma-8 containing AMPA receptor in Sprague-Dawley rat at 3 mg/kg, po administered 30 mins prior to addition of 6-[2-Ethoxyethyl-[4-(2-pyridyl)thiazol-2-yl]amino]-3H-1,3-benzothiazol-2-one measured after 40 mins by […]; assay type: functional
# Rattus norvegicus [24] = test: Receptor occupancy at TARP gamma-8 containing AMPA receptor in Sprague-Dawley rat at 10 mg/kg, po administered 30 mins prior to addition of 6-[2-Ethoxyethyl-[4-(2-pyridyl)thiazol-2-yl]amino]-3H-1,3-benzothiazol-2-one measured after 40 mins by […]; assay type: functional
# Rattus norvegicus [25] = test: Receptor occupancy at TARP gamma-8 containing AMPA receptor in Sprague-Dawley rat at 30 mg/kg, po administered 30 mins prior to addition of 6-[2-Ethoxyethyl-[4-(2-pyridyl)thiazol-2-yl]amino]-3H-1,3-benzothiazol-2-one measured after 40 mins by […]; assay type: functional
# Brain [26] = test: Drug uptake in Sprague-Dawley rat brain at 1 mg/kg, po; assay type: ADME, organism-based; conditions: in vivo
# Method in brief: (§4)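 Rats dosed orally 1–30 mg/kg 30 min before iv bolus of non-radiolabelled tracer; brain taken 40 min after tracer; tracer in hippocampus (total binding) and cerebellum (null region) quantified by LC-MS/MS; occupancy by ratio method; brain exposure measured; n = 4 per group, mean ± SEM.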
# Brain [27] = test: Drug uptake in Sprague-Dawley rat brain at 3 mg/kg, po; assay type: ADME, organism-based; conditions: in vivo; method in brief: as §4
# Brain [28] = test: Drug uptake in Sprague-Dawley rat brain at 10 mg/kg, po; assay type: ADME, organism-based; conditions: in vivo; method in brief: as §4
# Brain [29] = test: Drug uptake in Sprague-Dawley rat brain at 30 mg/kg, po; assay type: ADME, organism-based; conditions: in vivo; method in brief: as §4
# Plasma [30] = test: Plasma concentration in Sprague-Dawley rat at 100 mg/kg, po; assay type: ADME, organism-based; conditions: in vivo; method in brief: as §1
# Rattus norvegicus [31] = test: Toxicity in Sprague-Dawley rat assessed as motor impairment up to 100 mg/kg, po by inverted screen test; assay type: organism-based; conditions: in vivo; method in brief: as §1
# Rattus norvegicus [32] = test: Protective index, ratio of TD50 for motor impairment to ED50 for inhibition of pentylenetetrazole-induced clonic convulsions in po dosed Sprague-Dawley rat
# Method in brief: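 PI = inverted screen TD50 divided by PTZ ED50. For the ED50, rats were dosed orally 30 min before PTZ (35 mg/kg, sc), with n = 10 per group. Read-out was % block of clonic convulsions; ED50 given with 95% confidence limits.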
compound,measurement,setting,value
C[C@@H](c1ccc2[nH]c(=O)sc2c1)c1ccn(-c2ccc(OCCO)cn2)n1,TD50,[1],3.8 mg/kg
same,IC50,Glutamate receptor 1 [2],0.0653 µM
same,IC50,Glutamate receptor 1 [3],68.5 µM
same,IC50,Glutamate receptor 1 [4],83.3 µM
same,AUC,[5],1470 ng·h/mL
same,clearance,[6],11.4 mL/min/kg
same,IC50,Cytochrome P450 1A2,> 10 µM
same,ED50,Rattus norvegicus [7],1.7 mg/kg
same,inhibition,Rattus norvegicus [7],Dose-dependent effect
same,bioavailability,[8],97%
same,Vd,[9],1.28 L/kg
same,clearance,[10],11.4 mL/min/kg
same,AUC,[11],4220 ng·h/mL
same,Tmax,[12],1.3 h
same,Cmax,[13],628 ng/mL
same,Ratio ED50,Rattus norvegicus [14],10
same,inhibition in vivo at 1 mg/kg,Rattus norvegicus [15],40%
same,inhibition in vivo at 3 mg/kg,Rattus norvegicus [16],80%
same,inhibition in vivo at 10 mg/kg,Rattus norvegicus [17],100%
same,Cp,Plasma [18],1780 ng/mL
same,Cp,Plasma [19],377 ng/mL
same,Cp,Plasma [20],1269 ng/mL
same,Cp,Plasma [21],3360 ng/mL
same,Occ,Rattus norvegicus [22],45%
same,Occ,Rattus norvegicus [23],69%
same,Occ,Rattus norvegicus [24],68%
same,Occ,Rattus norvegicus [25],96%
same,Drug uptake,Brain [26],133 ng/g
same,Drug uptake,Brain [27],477 ng/g
same,Drug uptake,Brain [28],1526 ng/g
same,Drug uptake,Brain [29],2400 ng/g
same,Cp,Plasma [30],8342 ng/mL
same,Activity,Rattus norvegicus [31],Non-toxic
same,Ratio TD50/ED50,Rattus norvegicus [32],>58
